Results from different studies.
Read-out: cell growth or viability

For `CC1(C)C[C@H]2[C@H]1CC[C@]1(C)CCC[C@@]2(n2cc(C(=O)Nc3ccc(Cl)cc3)nn2)C1`, the inhibition was 16.8% (HT-29; CCK-8; 50 µM).
`CCC(=O)NCc1ccc(-c2cnc(C3CN(C(=O)c4ccc(NC(=O)[C@@H]5CC(C)(C)CN5)s4)C3)s2)c2ccccc12` gave a GI50 of greater than 10 µM (IMR-90; SRB; 7 days).
`O=c1c2cc(Cl)ccc2nc(-c2ccccc2)n1N=Cc1ccc(Cl)cc1Cl` gave an IC50 of 264 µM (LLC-PK1; MTT; 72 h).
The inhibition of `Cc1nc(Nc2ncc(C(=O)Nc3c(C)cccc3Cl)s2)cc(N2CC[C@H](O)C2)n1` is reported as 57% (OCI-Ly7; ATP luminescence; 10 µM; 72 h).
`CC1(C)C[C@H]2[C@H]1CC[C@]1(C)CCC[C@@]2(n2cc(C(=O)NCCN)nn2)C1` gave an inhibition of 53.4% (HT-29; CCK-8; 10 µM).
`O=c1c2cc(Cl)ccc2nc(-c2ccccc2)n1N=Cc1cccnc1` gave an IC50 of 326 µM (LLC-PK1; MTT; 72 h).
The inhibition of `CC1(C)C[C@H]2[C@H]1CC[C@]1(C)CCC[C@@]2(n2cc(C(=O)O)nn2)C1` is reported as less than 50% (HT-29; CCK-8; 10 µM).
For `O=c1c2cc(Cl)ccc2nc(-c2ccccc2)n1N=Cc1ccc2c(c1)OCO2`, the IC50 was 60.2 µM (LLC-PK1; MTT; 72 h).
For `C=C(NC(=O)C(=C)NC(=O)c1csc(C2=N[C@@H]3c4csc(n4)[C@H]4NC(=O)c5csc(n5)[C@H]([C@](C)(O)[C@@H](C)O)NC(=O)[C@H]5CSC(=N5)/C(=C/C)NC(=O)[C@H]([C@@H](C)O)NC(=O)c5csc(n5)[C@]3(CC2)NC(=O)[C@H](C)NC(=O)C(=C)NC(=O)[C@H](C)NC(=O)[C@H]([C@@H](C)CC)N[C@@H]2C=Cc3c([C@H](C)O)cc(nc3[C@H]2O)C(=O)O[C@@H]4C)n1)C(N)=O`, the EC50 was 0.7 µM (SQ20B).
